Rows were chosen to be rich in hits. Some 4.1% of all compounds tested hit in one or more screens of this group.
MC4R barr agon: agonists of human melanocortin 4 receptor (MC4R) beta-arrestin. activation, % at 8.9 µM. U2OS MC4R beta-arrestin complementation, luminescence; percent of melanotan II response, DMSO zero. 360,000 compounds, 0.98% hits. AID 540308;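 active means activation above a per-plate cutoff, the mean activation of sample wells on that plate plus 3 SD, cut at about 8% in these data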
SMARCA2 act: SMARCA2 function activation, primary screen; MG213 cells, MMTV-luciferase reporter, dexamethasone, overnight; activation, % at 9.1 µM; 370,000 compounds, 1% hits; in the data active means activation above about 7.8%;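 further: 0% = vehicle wells and 100% = reference activator wells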
MPTP inh: blocks calcium-induced mitochondrial swelling | 360,000 compounds, 1.4% hits | isolated mouse mitochondria, Ca2+ swelling absorbance, 30 min | inhibition, % at 10 µM;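 active means inhibition of 50% or more, scaled per plate between neutral and stimulator controls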;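 further: 0% = DMSO wells given calcium and 100% = 1 mM EGTA wells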
MC4R antagonist: human MC4R antagonism in cAMP assay; P32245; MC4R-expressing cells, MTII-stimulated cAMP, LANCE TR-FRET; inhibition, % at 6.5 µM; 360,000 compounds, 0.48% hits; AID 540295;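 active means inhibition above its plate's cutoff, the mean of tested wells on that plate plus 3 SD, cut at about 29% in these data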;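 further: 0% = Melanotan II alone and 100% = Melanotan II plus saturating MCL0020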
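Material – human MC4R-expressing U2OS cells · Repeats – no replicates · Detection – TR-FRET with Eu-cAMP and labeled anti-cAMP, 671 nm · Times – compound 30 min, challenge 1 h, detection 1 h · Compound – single nominal compound dose of 6.5 µM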
ATG4B inh: inhibitors of human ATG4B cysteine protease; ATG4B cleavage of LC3-PLA2, NBD-HPC fluorescence, 1 h; 340,000 compounds, 0.51% hits; inhibition, % at 8.33 µM; AID 504462; in the data active means inhibition above about 40%
Target sequence (Q9Y4P1 whole entry, looked up): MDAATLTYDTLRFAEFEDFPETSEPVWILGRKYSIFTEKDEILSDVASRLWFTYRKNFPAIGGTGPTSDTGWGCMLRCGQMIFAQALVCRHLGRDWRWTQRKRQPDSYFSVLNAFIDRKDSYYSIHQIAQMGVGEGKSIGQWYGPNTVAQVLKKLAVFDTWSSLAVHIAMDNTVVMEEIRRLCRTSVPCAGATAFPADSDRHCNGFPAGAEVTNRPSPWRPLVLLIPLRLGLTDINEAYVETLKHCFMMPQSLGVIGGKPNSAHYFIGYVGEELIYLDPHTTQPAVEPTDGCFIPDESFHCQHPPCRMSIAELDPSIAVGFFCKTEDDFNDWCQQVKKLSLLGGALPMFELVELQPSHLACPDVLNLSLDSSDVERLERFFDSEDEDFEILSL
SMARCA2 act conf: SMARCA2 activation, confirmation screen | 3,500 compounds, 30% hits | shares compounds with SMARCA2 act | MG213 cells, MMTV-luciferase with dexamethasone, luminescence, overnight; MG213 cells expressing E1A, Rb sequestered; DMSO wells 0%, reference activator 100% | activation, % at 9.1 µM;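 active means activation above its plate's cutoff, the mean activation of tested wells plus 3 SD, cut at about 7.9% in these data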
VP16 Luc act: GAL4-VP16 reporter activation counter-screen. shares compounds with SMARCA2 act. HEK293 GAL4-VP16 pG5luc reporter, luciferase luminescence; scaled: DMSO wells 0%, SAHA wells 100%. activation, % at 9.1 µM. 3,500 compounds, 41% hits. AID 686939;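 active means activation above the solvent-only control well mean plus 3 SD, averaged across control plates, cut at about 5.2% in these data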
An asterisk follows results filed as active; / = no result given.

SMILES | MC4R barr agon | SMARCA2 act | MPTP inh | MC4R antagonist | ATG4B inh | SMARCA2 act conf | VP16 Luc act
c1ccc(-c2cc3c(ccc4nonc43)nn2)cc1 | 0 | -1 | -2 | 6 | -1 | / | /
CCOC(=O)N1CCN(CCC(=O)c2ccc(Br)cc2)CC1 | -1 | -2 | 2 | 12 | 0 | / | /
CCc1ccc(NC(=O)CNC(=O)Cn2ccc3ccccc3c2=O)cc1 | -2 | 9.1* | 2 | 13 | 0 | 0 | 2
Cc1cccc(-c2cccc3c4c([nH]c23)[C@@H]2C[C@H](N(C)C(=O)c3ccccc3F)[C@H]([C@H](C)O)CN2CC4)c1 | / | -1 | / | / | / | / | /
O=C(COn1nnc2ccccc21)N1CCN(Cc2ccccc2)CC1 | -4 | 10* | -1 | -2 | -2 | 4 | 5
CCc1nnc(NC(=O)C2CCCN2C(=O)Nc2ccccc2OC)s1 (stereo unspecified) | -1 | 8.8* | -2 | -1 | -5 | 1 | 3
Cc1ccc(S(=O)(=O)NCCC2=CCCCC2)cc1 | 5 | 3 | -1 | 3 | 13 | / | /
COC(=O)C1=C(C)N(C)C(=NCc2ccc(OC)cc2)NC1c1cccc(C(F)(F)F)c1 (stereo unspecified) | / | -1 | / | / | / | / | /
O=C(c1ccc(C#Cc2ccccc2)cc1)N1CCC(O)CC1 | / | 1 | / | / | / | / | /
COc1ccc(C(=O)N2CCCC(O)C2)cc1OC1CCN(C(C)C)CC1 (stereo unspecified) | -3 | 8.2* | -1 | 8 | 18 | 4 | 1
O=C(COC(=O)/C=C/c1cnc2ccccc2n1)NCC(F)(F)F | -2 | -2 | -2 | 14 | -15 | / | /
Cc1nn(-c2ccccc2)c(N2CCCC2)c1/C=N/NC(=O)c1cc(-c2ccccc2)nc2ccccc12 | 1 | -4 | 2 | 22 | 10 | / | /
CC1=C[C@@H]2[C@H]3C(=O)N(Cc4ccccc4)C(=O)[C@H]3[C@@H]1[C@@H]1O[C@@]3(C(=O)N(C)c4ccccc43)C3=C(CCCC3=O)N21 | / | 5 | / | / | / | / | /
CCC(C)Nc1nc(C)nc2c1nnn2Cc1ccccc1 (stereo unspecified) | / | 8.0* | / | / | / | 6 | 1
CCOc1ccccc1NC(=O)C1C(c2ccccc2)C1(Cl)Cl (stereo unspecified) | 1 | 2 | 1 | 10 | / | / | /
COc1ccc(C(=O)C[n+]2ccc3c(c2)nc(Cc2ccccc2)n3C)cc1 | / | -4 | / | / | / | / | /
COc1cc(/C=N/NC(=O)c2cc(C)oc2C)ccc1O | -1 | -1 | 1 | -13 | -9 | / | /
COc1ccc(NS(=O)(=O)c2ccc(NC(=S)NC(=O)c3cccc(F)c3)cc2)nn1 | -3 | 8.2* | 1 | 8 | -8 | 0 | 0
COc1cc(Cl)nn(-c2ccccc2)c1=O | -2 | 11* | 8 | 6 | -2 | -1 | 2
Cc1occc1C(=O)N/N=C/C1=C(N2CCOCC2)C(=C\c2ccc(Cl)cc2Cl)/CC1 | 0 | 12* | 8 | -3 | -3 | 2 | 0
CC(=O)Nc1ccc2nc(-c3ccccc3)cn2c1 | -2 | 8.8* | -2 | -5 | -5 | 9.4* | 7.6*
CC(=O)NCCc1ccc(C(=O)COC(=O)c2cccn2C)cc1 | 0 | 9.2* | -1 | 0 | 3 | 6 | 4
COC(=O)[C@]12CCCCC=C1N(Cc1ccc(OC)cc1)C(=O)[C@@H]2CC(=O)NCc1ccc(OC)c(OC)c1 | / | -2 | / | / | / | / | /
CN(C)[C@@H]1CCN(c2cccc3c2S(=O)(=O)N(C2CC2)CCCO3)C1 | / | -1 | / | / | / | / | /
COc1cc(/C=N/N=C2/NC(=O)C(Cc3ccccc3)S2)ccc1O (stereo unspecified) | -2 | 9.0* | -1 | -3 | -1 | 6 | 5.3*
SMILES | MC4R barr agon | SMARCA2 act | MPTP inh | MC4R antagonist | ATG4B inh | SMARCA2 act conf | VP16 Luc act
Cc1[nH]n(-c2ccccc2)c(=O)c1C(c1ccccc1[N+](=O)[O-])C(C#N)C#N (stereo unspecified) | -1 | 0 | 3 | 0 | -2 | / | /
CC(C)(C)Nc1ncnc2c1cnn2-c1ccccc1 | 2 | 8.3* | 0 | 5 | 3 | 11* | 13*
COc1cccc(CNC(=O)[C@H]2CCCN2C(=O)[C@H]2CCCN2C(=O)c2ccc(C)c(C)c2)c1 | / | 1 | / | / | / | / | /
CC(C)OCCCNC(=O)C1CCC(CNS(=O)(=O)c2ccc(Cl)cc2)CC1 (stereo unspecified) | 0 | 14* | -3 | -3 | -6 | -4 | 1
O=C1C(=Cc2cccs2)Oc2ccccc21 | 1 | 8.7* | 0 | -9 | 3 | 1 | 1
Cc1cc(NC(=O)CSc2nc3c(sc4ccccc43)c(=O)n2CCCN2CCOCC2)n[nH]1 | 1 | 20* | -1 | 9 | 1 | 36* | -1
COC(=O)Cc1nnn2c1[C@H](C)[C@@H](OC)c1ccc(C(F)(F)F)cc1-2 | / | 11* | / | / | / | 0 | 3
CCC(C)c1ccc(N(C(=O)c2ccco2)C(C(=O)NC2CCCC2)c2cccnc2)cc1 (stereo unspecified) | 0 | 8.1* | 0 | 15 | -1 | 4 | 5.2*
Cc1ccc(C(=O)N/N=C2\CCc3ccccc32)c(C)c1 | -1 | 8.5* | 1 | 0 | 15 | 7 | 11*
COc1cc(/C=N/NC(=S)Nc2cccc(S(=O)(=O)N(C)C)c2)ccc1O | -3 | 9.8* | 0 | -6 | -11 | 2 | 5.8*
Cc1cc(C)nc(NCc2ccc(Cl)cc2)n1 | -1 | -2 | -1 | -7 | 2 | / | /
Cc1ccc2c(c1)cc(CN(Cc1ccco1)C(=O)N1CCOCC1)c1nnnn12 | -4 | 8.6* | 4 | 4 | -6 | 12* | 3
CN(C)c1ccc(-c2sc(Nc3ccccc3)n[n+]2-c2ccc(F)cc2)cc1 | 0 | 3 | 20 | 3 | 15 | / | /
NC(=O)c1ccccc1NC(=O)COC(=O)CSCc1cccc(Cl)c1 | 3 | -1 | 0 | 5 | 0 | / | /
CCOC(=O)NN=C1c2ccccc2-c2ccccc21 | 0 | -2 | 1 | 0 | -3 | / | /
O=S1(=O)c2ccc(Br)cc2OC[C@H](Cc2ccccc2)N1Cc1cn(Cc2ccc(C(F)(F)F)cc2)nn1 | / | -1 | / | / | / | / | /
CCOC(=O)Nc1nc(-c2ccc(F)cc2F)cs1 | -1 | 3 | 1 | -6 | 0 | / | /
CCN(CC)CCNC(=S)Nc1ccc2nc(N3CCCC3)cc(C)c2c1 | 3 | 9.6* | -1 | 9 | 2 | 15* | 0
CC/S(=N\S(=O)(=O)c1ccc(C)cc1)c1ccccc1 (stereo unspecified) | -2 | 8.1* | 1 | -6 | -8 | -4 | -1
COC(=O)c1c(-c2cccnc2)csc1NC(=O)c1ccc2c(c1)OCO2 | 5 | 9.4* | 0 | 9 | 8 | 7 | 15*
Cc1ccccc1Cn1c([N+](=O)[O-])cnc1C | -1 | 9.9* | -1 | -2 | -8 | -2 | 0
